# Screening results: PubChem BioAssay, several laboratories
# In the library only some 1.7% were active in any assay of this set; here they are far more common.
# T cell HTS: T cell immune modulation candidate | 2C CD8+ T cell-vesicle binding, flow cytometry; hits give low values | response (vesicle binding), % at 7 µM | AID 2052 | 0.068% of 330,000 active;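 active means response, share of CD8 T cells binding vesicles, and their 90th percentile fluorescence all below set limits, cut at about 80% in these data, passing the limit was not always enough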;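 further: values below 100% mean blocked vesicle binding to the CD8+ T cells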
#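 material = purified 2C TCR transgenic mouse naive CD8+ T cells | controls = Unloaded micro-vesicles (low), QL9 vesicles with 0.7% DMSO (high) | detection = cytometric PE anti-B7-1 and Alexa647 anti-CD8 signals after 1% paraformaldehyde fixation | incubation = binding step 1.5 h, 37 °C, antibody labelling 20 min, ice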
# Pemphigus Ab inh: human desmoglein-3 autoantibody binding inhibition. P32926. DSG3-coupled beads, scFv-anti-DSG3-GFP binding, flow cytometry; hits give low values. 0.48% of 310,000 active. binding (percent of control), % at 10 µM;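 active means binding more than 3 SD below its plate's average and above zero; inconclusive means below that plate limit but binding exactly zero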;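 further: hits lower antibody fragment binding to DSG3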
# Target sequence (P32926 whole entry, looked up, the tested form may be a part): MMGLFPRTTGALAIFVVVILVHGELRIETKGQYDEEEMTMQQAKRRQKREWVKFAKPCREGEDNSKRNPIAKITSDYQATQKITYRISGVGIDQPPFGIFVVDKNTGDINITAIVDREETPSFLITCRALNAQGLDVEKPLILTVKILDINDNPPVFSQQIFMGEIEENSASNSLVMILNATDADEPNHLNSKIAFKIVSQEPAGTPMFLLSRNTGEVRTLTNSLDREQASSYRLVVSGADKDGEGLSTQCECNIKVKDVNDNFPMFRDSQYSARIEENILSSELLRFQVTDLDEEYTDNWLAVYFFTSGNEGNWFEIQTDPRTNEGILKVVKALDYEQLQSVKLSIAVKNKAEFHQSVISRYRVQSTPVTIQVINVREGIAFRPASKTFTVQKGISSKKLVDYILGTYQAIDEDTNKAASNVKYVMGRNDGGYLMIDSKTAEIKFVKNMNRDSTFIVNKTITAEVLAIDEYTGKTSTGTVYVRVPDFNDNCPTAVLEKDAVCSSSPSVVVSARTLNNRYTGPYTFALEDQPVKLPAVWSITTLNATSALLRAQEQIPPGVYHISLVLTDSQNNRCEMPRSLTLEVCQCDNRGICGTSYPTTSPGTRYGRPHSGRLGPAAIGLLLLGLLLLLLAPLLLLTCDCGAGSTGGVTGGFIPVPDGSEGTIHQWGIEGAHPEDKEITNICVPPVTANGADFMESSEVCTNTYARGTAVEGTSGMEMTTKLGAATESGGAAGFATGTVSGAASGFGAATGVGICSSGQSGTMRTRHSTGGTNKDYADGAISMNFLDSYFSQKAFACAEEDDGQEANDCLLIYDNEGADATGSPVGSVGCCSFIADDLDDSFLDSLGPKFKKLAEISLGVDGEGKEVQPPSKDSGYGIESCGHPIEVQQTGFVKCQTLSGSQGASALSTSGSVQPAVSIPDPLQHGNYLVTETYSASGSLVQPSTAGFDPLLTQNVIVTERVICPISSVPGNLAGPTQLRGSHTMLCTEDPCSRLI
# Vif inh: inhibitors of HIV Vif | inhibition, % at 7.49 µM | 0.35% of 340,000 active | HEK293T cells, Vif self-association by quenched fluorescence, imaging, 24 h; in the data active means inhibition above about 50%, passing the limit was not always enough; inconclusive means no clear call, values can overlap the other calls; inactive means below about 31%
# Myeloid diff 2: promotes myeloid progenitor differentiation; ER-HoxA9 myeloid progenitors, lysozyme-GFP differentiation, flow cytometry; calls only at 10 µM; 1% of 360,000 active;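 active means normalized GFP-positive differentiation at or above the plate's own cutoff, the solvent-only control mean plus 3 SD; inconclusive means no clear call, values can overlap the other calls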;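 further: cells exposed to compound for four days before flow analysis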
# Numbers without * were called inactive; i = inactive; u = inconclusive; x = not tested or not shown; + = active, no number; ! = not confirmed by another sample.
SMILES,T cell HTS,Pemphigus Ab inh,Vif inh,Myeloid diff 2
CCOC(=O)c1cc([N+](=O)[O-])sc1NC(=O)c1ccc(S(=O)(=O)N2CC3(C)CC2CC(C)(C)C3)cc1 (stereo unspecified),193,92,x,+
C=CCNc1nc(-c2cccs2)c(CC(=O)O)s1,957,96,-3,i
CC(C)NC(=O)C1(C)CCN1C(=O)c1ccccc1Oc1ccccc1 (stereo unspecified),x,x,5,i
Cc1c(C(=O)NNC(=O)c2cccnc2)cccc1[N+](=O)[O-],0.0*,100,-4,i
CN(C)CC/C=C1\c2ccccc2COc2ccccc21,500,100,13,i
COc1ccc(NC(=O)CN(C)C(=O)CCNC(=O)c2ccccc2OC)cc1,348,102,0,i
Cc1ccc(Cl)cc1N1CCN(C(c2cccnc2)c2nnnn2C2CCCCC2)CC1 (stereo unspecified),i,93,71*,i
Cc1cc(C)n(-c2ccc(C(=O)OCC(=O)Nc3ccccc3F)cc2)n1,270,u,15,i
COc1cc(OC)cc(-c2oc(=O)c3cc(OC)c(OC)cc3c2C(F)(F)F)c1,60*,103,4,i
CCN(CC)CCN(C(=O)c1cccc(N2C(=O)CCC2=O)c1)c1nc2cc3c(cc2s1)OCO3,155,96,-2,i
O=C1C2CCCN2C(=O)N1CCN1CCN(c2cccc(C(F)(F)F)c2)CC1 (stereo unspecified),x,100,3,i
O=C(O)c1ccc(NC(=S)NC(=O)c2ccc(-c3ccccc3)cc2)cc1,226,31*,2,x
On1c(-c2ccccc2)nc2ncccc21,i,73*,-2,i
CN(C(=O)CCOc1ccccc1)c1c(N)n(Cc2ccccc2)c(=O)[nH]c1=O,263,63*,9,i
CCN(CC)c1nc2ccccc2nc1C(C#N)C(=O)NCCCOC (stereo unspecified),259,95,-17,+
COc1cccc(Cn2c(NCc3cccnc3)nc3c2c(=O)n(C)c(=O)n3C)c1,473,102,0,+
N#C/C(=C/c1cccs1)c1ccccn1,350,110,-12,i
CC(C)NC(=O)c1cc2c(-c3ccc(Cl)cc3)nn(C)c2s1,401,73*,-3,i
Cn1c(CC(=O)Nc2ccccc2F)nnc1SCC(=O)NC1CCCCC1,310,111,21,i
COC(=O)[C@@]1(Cc2ccc(F)cc2)[C@H]2C(CC(=O)C(=O)N3CCCC3)C(=O)C[C@H]2CN1C(=O)c1ccccc1 (stereo partly specified),x,x,x,i
C[C@]12c3[nH]c4ccc(Cl)cc4c3CCN1C(=O)[C@@H](CC(=O)NCCC1=CCCCC1)C[C@@H]2C(=O)N1CCOCC1,x,99,-11,i
O=[N+]([O-])c1cccc(-c2nc(-c3ccccc3)no2)c1,229,102,9,i
O=C(Cn1c(=O)cnc2ccccc21)Nc1cc(Cl)ccc1N1CCOCC1,898,96,8,+
COc1ccc(C(=O)Nc2cccc(/C(C)=N/NC(=O)c3ccc([N+](=O)[O-])cc3)c2)cc1OC,177,103,-13,+
CC(C(=O)NC(C)(C)C)n1c(C(c2ccccc2)c2ccccc2)nc2ccccc21 (stereo unspecified),x,x,x,i
SMILES,T cell HTS,Pemphigus Ab inh,Vif inh,Myeloid diff 2
CCOC(=O)Cn1c(COc2ccccc2OC)[n+](C)c2ccccc21,491,95,66*,i
Cc1ccc2nc(SCc3ccccc3)c(C=O)c(=O)n2c1,223,53*,-15,i
Cc1ccc(NC(=O)c2csc(-c3ccccc3)c2C)cc1,x,-24*,-2,i
O=C(Cc1ccc2ccccc2c1)Nc1ccccc1Br,193,87*,5,i
Cc1ccc2nc(NC(=O)c3ccc4ncsc4c3)sc2c1,454,-6.3*,-3,i
C[C@@H]1OC(C2CCCCC2)N(C)[C@H]2C[C@H]3c4[nH]c5ccccc5c4CCN3C[C@@H]12 (stereo partly specified),x,x,-3,i
CN(C)S(=O)(=O)c1cc(NC(=O)CSc2ncc(C(F)(F)F)cc2Cl)ccc1Cl,209,x,-17,+
C[C@H]1CN([C@@H](C)CO)C(=O)c2cc(C#CC3(O)CCCC3)cnc2O[C@H]1CN(C)C(=O)C1CC1,x,x,-1,i
CCCOc1cccc(C(=O)Nc2ccc(Br)cc2F)c1,516,62*,-7,i
CC(=O)N1c2ccccc2Oc2cc3ccccc3cc21,790,99,10,i
c1ccc2cc(N3CCCCC3)ccc2c1,x,100,2,i
COc1ccc(-n2c(N)c(C(=O)NCC3CCCO3)c3nc4ccccc4nc32)c(OC)c1 (stereo unspecified),925,73*,-5,i
CCOC(=O)c1ccc(NC(=O)N2CCN(S(C)(=O)=O)CC2)cc1,141,96,-3,i
COc1cc(C(C)=O)ccc1OCC(=O)NCC1(N2CCCCC2)CCCCC1,561,100,51*,i
Cc1cc(O)cc2c1O[C@@](C)(CCC[C@@H](C)CCC[C@@H](C)CCCC(C)C)CC2,437,104,-8,i
COC(=O)CSc1nnc(C)n1-c1ccc(C)cc1,249,103,15,+
CCCS(=O)(=O)NC(=O)C1(C)CCCN(C(=O)c2cc(F)cc(F)c2)C1 (stereo unspecified),x,x,-4,i
Cc1nnc2ccc(-c3cccc(NS(=O)(=O)c4ccccc4[N+](=O)[O-])c3)nn12,490,94,u,i
O=Nc1[nH]c(=O)c(/C=C(\O)c2ccccc2)nc1NO,225,90,106*,i
O=C1CSC(=Nc2ccccc2)N1,608,106,-12,i
CC(OC(=O)C1CC1)C(=O)Nc1ccc([N+](=O)[O-])cc1Cl (stereo unspecified),128,118,5,+
CCc1ccc(N2C(=O)/C(=C/c3cccs3)N(CC(=O)OC)C2=S)cc1,182,121,116*,i
NC(=O)CC(c1ccccc1)c1ccc2c(c1)OCO2 (stereo unspecified),169,109,9,i
